Data as given in ChEMBL document CHEMBL1154720, “Synthesis and biological evaluation of novel 4-hydroxybenzaldehyde derivatives as tyrosinase inhibitors” (Eur J Med Chem, 2010).
pIC50, pKi: −log10 of the molar value.

Key:
Tyrosinase [1] = biological target: T1, Tyrosinase (Agaricus bisporus, UniProt O42713); experiment: Inhibition of mashroom tyrosinase assessed as oxidation of L-DOPA by spectrophotometry
T1 sequence (O42713 whole entry): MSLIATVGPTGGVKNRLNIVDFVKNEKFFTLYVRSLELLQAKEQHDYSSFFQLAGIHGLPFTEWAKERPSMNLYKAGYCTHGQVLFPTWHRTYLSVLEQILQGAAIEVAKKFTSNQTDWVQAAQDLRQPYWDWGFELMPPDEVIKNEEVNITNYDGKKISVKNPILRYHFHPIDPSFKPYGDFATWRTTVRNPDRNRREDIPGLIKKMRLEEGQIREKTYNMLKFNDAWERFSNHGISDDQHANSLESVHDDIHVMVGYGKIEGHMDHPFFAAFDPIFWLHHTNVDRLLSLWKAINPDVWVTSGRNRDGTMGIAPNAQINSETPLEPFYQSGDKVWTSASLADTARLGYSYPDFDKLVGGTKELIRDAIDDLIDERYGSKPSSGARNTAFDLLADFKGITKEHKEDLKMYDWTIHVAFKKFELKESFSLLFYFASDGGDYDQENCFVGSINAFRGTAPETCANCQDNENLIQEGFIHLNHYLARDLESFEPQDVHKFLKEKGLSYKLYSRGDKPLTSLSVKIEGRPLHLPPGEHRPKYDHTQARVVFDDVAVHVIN
Procedure, shortened: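 Mushroom tyrosinase diphenolase activity with L-DOPA as substrate. Compounds dissolved in DMSO and diluted with phosphate buffer pH 6.8, final DMSO 2.0%. Thirty units of enzyme pre-incubated with compound in 50 mM phosphate buffer (pH 6.8) for 10 min at 25 °C. Triplicate per concentration. IC50 interpolated from log concentration–inhibition curves (at least eight points), mean of three experiments.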

Tyrosinase [2] = biological target: T1, Tyrosinase; experiment: Inhibition of mushroom tyrosinase assessed as oxidation of L-DOPA by Lineweaver-Burke plot analysis
Procedure, shortened: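 Kinetics use the same pre-incubation (10 min, 25 °C, 50 mM phosphate pH 6.8) and measurement time as the IC50 assay, with three inhibitor concentrations per compound including zero and L-DOPA varied. Initial velocity taken from absorbance change over time. Lineweaver–Burk plots were drawn, and KI was obtained from a secondary plot of intercept versus inhibitor concentration.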

Mus musculus = experiment: Toxicity in mouse at 1600 mg/kg/day, po measured for 20 days; type: organism-based; set-up: route oral; conditions: in vivo, 480 h
Procedure, shortened: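 Ten specific-pathogen-free mice, 4 weeks old, acclimated for one week at 20 ± 2 °C and 50 ± 10% relative humidity, weighing 20 ± 2 g. Mice were fasted 4 h, then given a single oral gavage in carboxymethyl cellulose (10 ml/kg; dosing solution 160 mg/ml). Vehicle served as negative control. Clinical signs and mortality were followed 20 days, then organs were examined at autopsy.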

| SMILES | pIC50 (Tyrosinase [1]) | pKi (Tyrosinase [2]) | Activity (Mus musculus) |
| --- | --- | --- | --- |
| O=Cc1ccc(OCCOP(=O)(O)O)cc1 | 3.09 | – | – |
| COCCCCOc1ccc(C=O)cc1 | 3.21 | – | – |
| O=Cc1ccc(OCCO)cc1 | 2.59 | – | – |
| COC(=O)C1CCCN1C(=O)COc1ccc(C=O)cc1 (stereo not drawn) | 3.12 | – | – |
| CCC(C)C(NC(=O)COc1ccc(C=O)cc1)C(=O)OC (stereo not drawn) | 3.34 | – | – |
| COCCOCCOc1ccc(C=O)cc1 | 3.05 | – | – |
| COC(=O)CNC(=O)COc1ccc(C=O)cc1 | 3.77 | 3.93 | – |
| COCCOc1ccc(C=O)cc1 | 3.18 | – | – |
| COCC(O)COc1ccc(C=O)cc1 (stereo not drawn) | 3.12 | – | – |
| O=Cc1ccc(OCOC(CO)CO)cc1 | 3.57 | – | – |
| COC(=O)C(Cc1ccc(O)cc1)NC(=O)COc1ccc(C=O)cc1 (stereo not drawn) | 3.66 | – | – |
| O=Cc1ccc(OCOCCO)cc1 | 3.43 | – | – |
| COC(=O)C(Cc1c[nH]c2ccccc12)NC(=O)COc1ccc(C=O)cc1 (stereo not drawn) | 3.96 | 4.27 | – |
| COC(=O)C(Cc1ccccc1)NC(=O)COc1ccc(C=O)cc1 (stereo not drawn) | 3.32 | – | – |
| O=Cc1ccc(OCC(O)CO)cc1 (stereo not drawn) | 2.90 | – | – |
| O=Cc1ccc(OCC2CO2)cc1 (stereo not drawn) | 3.23 | – | – |
| CCCCOCCOc1ccc(C=O)cc1 | 2.49 | – | – |
| COP(=O)(OC)OCCOc1ccc(C=O)cc1 | 4.23 | 4.43 | Non-toxic |
| O=Cc1ccc(OCCOC(=O)CCC(=O)O)cc1 | 3.21 | – | – |
| COC(=O)C(C)NC(=O)COc1ccc(C=O)cc1 (stereo not drawn) | 3.80 | 3.90 | – |
| COC(=O)C(CCSC)NC(=O)COc1ccc(C=O)cc1 (stereo not drawn) | 3.40 | – | – |
| CCOP(=O)(OCC)OCCOc1ccc(C=O)cc1 | 3.26 | – | – |
| COC(=O)C(CC(C)C)NC(=O)COc1ccc(C=O)cc1 (stereo not drawn) | 2.78 | – | – |
